Measurements: ChEMBL document CHEMBL4808178 (J Med Chem, 2021)
Activity calls are given as the source filed them. The calls are words filed in the database; no cut-off is given here.

What was measured:
[1] = system: HCT-116; experiment: Induction of cell cycle arrest in human HCT116 cells assessed as accumulation at G2/M phase at 20 uM after 24 hrs by propidium iodide-staining based flow cytometry (reference value: 14.67%); format: functional
[2] = system: HCT-116; experiment: Cytotoxicity against human HCT-116 cells assessed as reduction in cell viability incubated for 72 hrs by MTT assay; format: functional, cell-based; details: HCT-116, 72 h
Method in brief: (§1)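 About 5 × 10³ cells/well, seeded overnight at 37 °C, 5% CO₂, in DMEM or RPMI-1640 with 10% FBS and antibiotics. DMSO-dissolved compounds diluted in medium, exposure 72 h.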

[3] = system: T-24; experiment: Cytotoxicity against human T24 cells assessed as reduction in cell viability incubated for 72 hrs by MTT assay; format: functional, cell-based; details: T-24, 72 h; method in brief: as §1
[4] = Half life in Sprague-Dawley rat at 25 mg/kg, po measured up to 48 hrs by LC-MS/MS analysis; format: ADME, organism-based; details: in vivo
Method in brief: (§2)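 Overnight-fasted male SD rats (about 250−270 g), three per group, single oral 25 mg/kg; test compound suspended in 5% CMC-Na, control as sodium salt in phosphate buffer. Blood sampled 0.25–48 h, plasma by centrifugation, stored −40 °C, quantified by LC−MS/MS against plasma standard curve (3–3000 ng/mL) with internal standard; model-fitted PK parameters.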

[5] = system: HCT-116; experiment: Induction of cell cycle arrest in human HCT116 cells assessed as accumulation at G0/G1 phase at 20 uM after 24 hrs by propidium iodide-staining based flow cytometry (reference value: 48.89%); format: functional
[6] = MRT(0 to t) in Sprague-Dawley rat at 25 mg/kg, po measured up to 48 hrs by LC-MS/MS analysis; format: ADME, organism-based; details: in vivo
Method in brief: (§3)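 Overnight-fasted male SD rats (250−270 g, n = 3/group), single oral 25 mg/kg in 5% CMC-Na (reference sodium salt in phosphate buffer); plasma at 0.25–48 h (12 timepoints), stored −40 °C; LC−MS/MS with internal-standard calibration 3–3000 ng/mL; parameters fitted by model.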

[7] = Clearance in Sprague-Dawley rat at 25 mg/kg, po measured up to 48 hrs by LC-MS/MS analysis; format: ADME, organism-based; details: in vivo; method in brief: as §2
[8] = system: HT-29; experiment: Cytotoxicity against human HT-29 cells assessed as reduction in cell viability incubated for 72 hrs by MTT assay; format: functional, cell-based; details: HT-29, 72 h
[9] = MRT(0 to infinity) in Sprague-Dawley rat at 25 mg/kg, po measured up to 48 hrs by LC-MS/MS analysis; format: ADME, organism-based; details: in vivo; method in brief: as §3
[10] = system: L02; experiment: Cytotoxicity against human L02 cells assessed as reduction in cell viability incubated for 72 hrs by MTT assay; format: cell-based; details: L02, 72 h; method in brief: as §1
[11] = system: HCT-116; experiment: Induction of cell cycle arrest in human HCT116 cells assessed as accumulation at S phase at 20 uM after 24 hrs by propidium iodide-staining based flow cytometry (reference value: 36.43%); format: functional
[12] = target: T1, Aldehyde dehydrogenase 1A1 (Homo sapiens) (UniProt P00352); experiment: Inhibition of ALDH1A1 in human HCT116 cells at 5 uM after 24 hrs by aldefluor staining based fluorescence analysis; format: cell-based; details: HCT-116
T1 sequence (whole entry): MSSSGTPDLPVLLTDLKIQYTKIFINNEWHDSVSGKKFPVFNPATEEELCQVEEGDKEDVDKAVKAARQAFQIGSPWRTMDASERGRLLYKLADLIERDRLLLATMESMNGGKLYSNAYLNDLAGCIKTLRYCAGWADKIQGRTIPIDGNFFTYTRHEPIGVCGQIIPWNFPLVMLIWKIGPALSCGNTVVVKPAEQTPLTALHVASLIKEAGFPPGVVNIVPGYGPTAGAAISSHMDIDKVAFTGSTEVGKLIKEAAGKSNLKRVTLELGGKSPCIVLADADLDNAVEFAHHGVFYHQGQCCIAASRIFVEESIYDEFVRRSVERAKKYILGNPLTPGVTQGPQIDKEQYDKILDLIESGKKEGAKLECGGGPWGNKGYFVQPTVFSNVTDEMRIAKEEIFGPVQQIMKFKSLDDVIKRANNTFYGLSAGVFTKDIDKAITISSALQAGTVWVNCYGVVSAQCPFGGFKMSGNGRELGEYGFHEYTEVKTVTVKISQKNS
Method in brief: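 HCT-116 cells, 2 × 10⁵/well, grown overnight at 37 °C, 5% CO₂, then treated 24 h (vehicle DMSO). Aldefluor staining read in FITC channel by FACS for proportion of ALDH⁺ cells; DEAB-pretreated cells set baseline fluorescence.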

[13] = system: PC-3; experiment: Cytotoxicity against human PC3 cells assessed as reduction in cell viability incubated for 72 hrs by MTT assay; format: functional, cell-based; details: PC-3, 72 h; method in brief: as §1
[14] = Volume of distribution in Sprague-Dawley rat at 25 mg/kg, po measured up to 48 hrs by LC-MS/MS analysis; format: ADME, organism-based; details: in vivo; method in brief: as §3
[15] = AUC(0 to t) in Sprague-Dawley rat at 25 mg/kg, po measured up to 48 hrs by LC-MS/MS analysis; format: ADME, organism-based; parameters: route oral, dose 25 mg/kg, time <=48; details: in vivo; method in brief: as §2
[16] = system: HCT-116; experiment: Inhibition of cell stemness in human HCT116 cells assessed as morphological alterations at 5 uM after 10 days by microscopic analysis; format: functional, cell-based; details: time 10.0 day
Method in brief: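 Sorted ALDH⁺ HCT-116 cells, 800/well, in serum-free DMEM with B27 (1:50), EGF 20 ng/mL, β-FGF 10 ng/mL; co-incubated with compound (5 μM) or DMSO vehicle for 10 days; sphere number, diameter and morphology scored from microscopy images; mean ± SD, n = 3.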

[17] = system: HCT-116; experiment: Inhibition of cell stemness in human HCT116 cells assessed as inhibition of CD44+/CD133+ expression at 20 uM after 24 hrs by flow cytometry analysis; format: functional
Method in brief: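 ALDH⁺ HCT-116 subpopulation sorted by flow cytometry; 2 × 10⁵ cells/well seeded overnight at 37 °C, 5% CO₂; treated 20 μM for 24 h (vehicle DMSO); stained with PE anti-CD133 and FITC anti-CD44 30 min; CD44⁺/CD133⁺ read by flow cytometry.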

[18] = system: HCT-116; experiment: Antitumor activity against human HCT116 cells xenografted in BALB/c athymic nude mouse assessed as tumor growth inhibition at 60 mg/kg, po administered twice daily for 4 weeks and measured every 3 days; format: functional; details: HCT-116, po, 672 h, read-out: TGI
Method in brief: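 Male BALB/c athymic nude mice, 5 weeks old, 16−18 g, given 0.2 mL of 5 × 10⁷ cells/mL HCT-116 in right armpit. At about 100 mm³, randomized to groups of five; intragastric dosing twice daily for 4 weeks. Tumor volume and body weight every 3 days; tumors weighed after sacrifice; organs HE-stained.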

[19] = system: HCT-116; experiment: Induction of apoptosis in human HCT116 cells assessed as late apoptotic cells at 5 uM after 24 hrs by annexin V-FITC/propidium iodide staining based flow cytometry (reference value: 5.1%); format: functional
[20] = system: HCT-116; experiment: Induction of apoptosis in human HCT116 cells assessed as viable cells at 5 uM after 24 hrs by annexin V-FITC/propidium iodide staining based flow cytometry (reference value: 88.3%); format: functional; details: read-out: Activity
[21] = AUC(0 to infinity) in Sprague-Dawley rat at 25 mg/kg, po measured up to 48 hrs by LC-MS/MS analysis; format: ADME, organism-based; parameters: route oral, dose 25 mg/kg, time <=48; details: in vivo; method in brief: as §2
[22] = system: MCF7; experiment: Cytotoxicity against human MCF7 cells assessed as reduction in cell viability incubated for 72 hrs by MTT assay; format: functional, cell-based; details: MCF7, 72 h; method in brief: as §1
[23] = Tmax in Sprague-Dawley rat at 25 mg/kg, po measured up to 48 hrs by LC-MS/MS analysis; format: ADME, organism-based; details: in vivo; method in brief: as §3
[24] = Cmax in Sprague-Dawley rat at 25 mg/kg, po measured up to 48 hrs by LC-MS/MS analysis; format: ADME, organism-based; parameters: route oral, dose 25 mg/kg, time <=48; details: in vivo; method in brief: as §2
[25] = system: HCT-116; experiment: Induction of apoptosis in human HCT116 cells assessed as early apoptotic cells at 5 uM after 24 hrs by annexin V-FITC/propidium iodide staining based flow cytometry (reference value: 1%); format: functional
[26] = system: HCT-116; experiment: Induction of apoptosis in human HCT116 cells assessed as necrotic cells at 5 uM after 24 hrs by annexin V-FITC/propidium iodide staining based flow cytometry (reference value: 5.6%); format: functional

Work on O=C(O)c1ccc2c(c1)nc(Nc1cccc(Cl)c1)c1ccncc12 [SILMITASERTIB] yielded an Activity [1] of 11.21%, an IC50 [2] of 13.2 µM and an IC50 [3] of 12.9 µM. For the same compound, the half-life [4] was 5.82 h, the Activity [5] was 62.48% and the MRT last at 48 h [6] was 6.45 h. For the same compound, the CL/F [7] was 10.5 mL/min/kg, the IC50 [8] was 16 µM and the MRT inf [9] was 6.52 h. It also gave an IC50 [10] of 23 µM, an Activity [11] of 26.31% and an inhibition [12] of 61%. For the same compound, the IC50 [13] was 12.8 µM, the Vd [14] was 2.39 L/kg and the AUC(0-t) at 48 h [15] was 38900 ng·h/mL. For the same compound, the inhibition [16] was “Active”, the inhibition at 20 µM [17] was 58% and the inhibition in vivo at 60 mg/kg [18] was 15%. For the same compound, the Activity [19] was 8.3%, the viability at 5 µM [20] was 80.7% and the AUC(0-inf) [21] was 40000 ng·h/mL. It also gave an IC50 [22] of 15.3 µM, a Tmax [23] of 2 h and a Cmax [24] of 6790 ng/mL. For the same compound, the Activity [25] was 6.8% and the Activity [26] was 4.2%.
